Legend:
[1] = biological target: Dual specificity protein phosphatase 3 (Homo sapiens) (UniProt P51452); test: Inhibition of VHR (unknown origin) assessed as inhibition rate at 100 uM
[2] = biological target: T1, Tyrosine-protein phosphatase non-receptor type 2 (Homo sapiens) (UniProt P17706); test: Inhibition of TCPTP (unknown origin) assessed as inhibition rate at 100 uM
T1 sequence (whole entry): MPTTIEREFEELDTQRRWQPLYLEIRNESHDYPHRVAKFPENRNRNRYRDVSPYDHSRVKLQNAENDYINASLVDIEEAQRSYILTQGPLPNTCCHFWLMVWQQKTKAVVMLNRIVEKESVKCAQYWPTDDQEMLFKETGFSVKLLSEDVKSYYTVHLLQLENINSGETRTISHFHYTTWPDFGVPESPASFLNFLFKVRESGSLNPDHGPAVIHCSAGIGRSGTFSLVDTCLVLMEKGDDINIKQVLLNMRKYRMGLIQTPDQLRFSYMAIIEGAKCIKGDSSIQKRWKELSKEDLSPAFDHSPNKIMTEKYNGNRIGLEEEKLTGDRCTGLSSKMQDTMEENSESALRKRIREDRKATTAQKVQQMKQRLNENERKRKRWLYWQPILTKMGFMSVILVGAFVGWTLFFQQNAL

Homo sapiens [3] = species: Homo sapiens; test: Ratio of inhibition rate for PTP1B (unknown origin) at 75 uM to inhibition rate for SHP2 (unknown origin) at 100 uM
Homo sapiens [4] = species: Homo sapiens; test: Ratio of inhibition rate for PTP1B (unknown origin) at 75 uM to inhibition rate for SHP1 (unknown origin) at 100 uM
[5] = biological target: T2, Tyrosine-protein phosphatase non-receptor type 11 (Homo sapiens) (UniProt Q06124); test: Inhibition of SHP2 (unknown origin) assessed as inhibition rate at 100 uM
T2 sequence (whole entry): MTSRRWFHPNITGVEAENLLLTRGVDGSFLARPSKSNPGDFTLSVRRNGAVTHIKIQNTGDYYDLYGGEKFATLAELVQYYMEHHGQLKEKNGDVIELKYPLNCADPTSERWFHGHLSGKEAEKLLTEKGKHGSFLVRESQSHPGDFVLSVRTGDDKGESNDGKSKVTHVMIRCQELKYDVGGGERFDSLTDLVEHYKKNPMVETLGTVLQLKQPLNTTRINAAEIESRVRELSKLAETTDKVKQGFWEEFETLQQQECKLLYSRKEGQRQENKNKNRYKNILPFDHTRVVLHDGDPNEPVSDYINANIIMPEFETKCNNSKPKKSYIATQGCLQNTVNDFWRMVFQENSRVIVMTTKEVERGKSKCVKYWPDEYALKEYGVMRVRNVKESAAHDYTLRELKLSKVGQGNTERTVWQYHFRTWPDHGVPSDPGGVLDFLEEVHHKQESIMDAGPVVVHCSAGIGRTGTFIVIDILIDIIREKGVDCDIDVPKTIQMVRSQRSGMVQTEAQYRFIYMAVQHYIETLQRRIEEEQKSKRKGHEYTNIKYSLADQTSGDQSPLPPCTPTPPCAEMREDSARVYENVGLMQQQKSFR

[6] = biological target: T3, Tyrosine-protein phosphatase non-receptor type 1 (Homo sapiens, UniProt P18031); test: Inhibition of PTP1B (unknown origin)
T3 sequence (P18031 whole entry): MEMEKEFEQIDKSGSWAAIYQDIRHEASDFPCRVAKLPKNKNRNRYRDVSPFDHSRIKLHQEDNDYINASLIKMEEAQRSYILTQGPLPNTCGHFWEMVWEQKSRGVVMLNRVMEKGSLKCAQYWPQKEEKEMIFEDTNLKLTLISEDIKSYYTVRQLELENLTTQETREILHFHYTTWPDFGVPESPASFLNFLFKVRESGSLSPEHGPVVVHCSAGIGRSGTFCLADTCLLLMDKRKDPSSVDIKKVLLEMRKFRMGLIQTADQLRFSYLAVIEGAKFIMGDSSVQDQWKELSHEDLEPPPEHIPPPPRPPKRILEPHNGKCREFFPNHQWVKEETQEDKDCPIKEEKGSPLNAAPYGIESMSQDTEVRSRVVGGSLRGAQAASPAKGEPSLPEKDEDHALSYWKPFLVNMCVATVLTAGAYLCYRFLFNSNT
Outline: (§1)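 PTP1B enzymatic assay with RK-682 as the positive control. For the single-point screen, compounds were tested at a final 100 µM. For dose–response, inhibition was measured over a range of compound concentrations, and IC50 was obtained by regression analysis.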

[7] = biological target: T4, Tyrosine-protein phosphatase non-receptor type 1 (Homo sapiens) (UniProt P18031); test: Inhibition of PTP1B (unknown origin) assessed as inhibition rate at 100 uM; outline: as §1
T4 sequence (whole entry): T3 sequence (P18031 whole entry)

HepG2 = test: Induction of Akt phosphorylation in insulin-stimulated human HepG2 cells assessed as pAkt/Akt ratio at 50 uM after 5 mins by western blotting analysis relative to control; type: functional
Outline: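 HepG2 cells were treated with compound at 50 µM, then stimulated with insulin. pAkt was assessed by western blotting at 0 and 5 min after insulin. DMSO served as the negative control and sodium orthovanadate (200 µM) as the positive control. Values are expressed relative to control.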

[8] = biological target: T3, Tyrosine-protein phosphatase non-receptor type 1; test: Non-competitive inhibition of PTP1B (unknown origin) assessed as hydrolysis of para-nitrophenylphosphate by Lineweaver-Burk plot
Outline: (§2)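 Kinetic study of PTP1B varying both compound and p-nitrophenylphosphate substrate concentrations. Mode was read from Lineweaver–Burk plots. Slopes from those plots were replotted against compound concentration (secondary plot), and Ki was calculated from that plot.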

[9] = biological target: Tyrosine-protein phosphatase non-receptor type 6 (Homo sapiens) (UniProt P29350); test: Inhibition of SHP1 (unknown origin) assessed as inhibition rate at 100 uM
Sequence of Tyrosine-protein phosphatase non-receptor type 6 (Homo sapiens) (P29350 whole entry): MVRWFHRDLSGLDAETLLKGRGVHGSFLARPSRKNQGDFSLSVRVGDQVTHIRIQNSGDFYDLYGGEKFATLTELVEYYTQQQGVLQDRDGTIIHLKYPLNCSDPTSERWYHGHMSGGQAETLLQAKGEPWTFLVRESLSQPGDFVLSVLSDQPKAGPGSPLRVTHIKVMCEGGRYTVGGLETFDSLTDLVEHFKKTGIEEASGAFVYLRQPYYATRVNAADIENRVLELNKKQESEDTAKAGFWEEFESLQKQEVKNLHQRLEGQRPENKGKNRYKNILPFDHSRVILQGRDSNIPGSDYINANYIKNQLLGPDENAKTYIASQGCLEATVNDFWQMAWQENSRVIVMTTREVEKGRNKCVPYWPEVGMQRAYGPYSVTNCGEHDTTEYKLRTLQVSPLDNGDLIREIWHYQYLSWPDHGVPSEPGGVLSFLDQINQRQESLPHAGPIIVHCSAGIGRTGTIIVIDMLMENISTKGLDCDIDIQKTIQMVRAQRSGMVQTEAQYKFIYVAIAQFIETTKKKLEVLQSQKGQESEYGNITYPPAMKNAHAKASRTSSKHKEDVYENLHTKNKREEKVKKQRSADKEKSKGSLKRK

Homo sapiens [10] = species: Homo sapiens; test: Ratio of inhibition rate for PTP1B (unknown origin) at 75 uM to inhibition rate for VHR (unknown origin) at 100 uM
Homo sapiens [11] = species: Homo sapiens; test: Ratio of inhibition rate for PTP1B (unknown origin) at 75 uM to inhibition rate for TCPTP (unknown origin) at 100 uM
[12] = biological target: Tyrosine-protein phosphatase non-receptor type 6 (Homo sapiens) (UniProt P29350); test: Inhibition of SHP1 (unknown origin) assessed as inhibition rate at 75 uM
[13] = biological target: Dual specificity protein phosphatase 3 (Homo sapiens) (UniProt P51452); test: Inhibition of VHR (unknown origin) assessed as inhibition rate at 75 uM
Homo sapiens [14] = species: Homo sapiens; test: Ratio of inhibition rate for PTP1B (unknown origin) at 75 uM to inhibition rate for TCPTP (unknown origin) at 75 uM
[15] = biological target: T1, Tyrosine-protein phosphatase non-receptor type 2 (Homo sapiens); test: Inhibition of TCPTP (unknown origin) assessed as inhibition rate at 75 uM
[16] = biological target: T4, Tyrosine-protein phosphatase non-receptor type 1 (Homo sapiens); test: Inhibition of PTP1B (unknown origin) assessed as inhibition rate at 75 uM
[17] = biological target: T2, Tyrosine-protein phosphatase non-receptor type 11 (Homo sapiens); test: Inhibition of SHP2 (unknown origin) assessed as inhibition rate at 75 uM
Homo sapiens [18] = species: Homo sapiens; test: Ratio of inhibition rate for PTP1B (unknown origin) at 75 uM to inhibition rate for SHP2 (unknown origin) at 75 uM
Homo sapiens [19] = species: Homo sapiens; test: Ratio of inhibition rate for PTP1B (unknown origin) at 75 uM to inhibition rate for VHR (unknown origin) at 75 uM
[20] = biological target: T3, Tyrosine-protein phosphatase non-receptor type 1; test: Competitive inhibition of PTP1B (unknown origin) assessed as hydrolysis of para-nitrophenylphosphate by Lineweaver-Burk plot; outline: as §2
Homo sapiens [21] = species: Homo sapiens; test: Ratio of inhibition rate for PTP1B (unknown origin) at 75 uM to inhibition rate for SHP1 (unknown origin) at 75 uM
[22] = biological target: Tyrosine-protein phosphatase non-receptor type 6 (Homo sapiens) (UniProt P29350); test: Inhibition of SHP1 (unknown origin) assessed as inhibition rate at 90 uM
[23] = biological target: T4, Tyrosine-protein phosphatase non-receptor type 1 (Homo sapiens); conditions: 90 uM
[24] = biological target: T2, Tyrosine-protein phosphatase non-receptor type 11 (Homo sapiens); test: Inhibition of SHP2 (unknown origin) assessed as inhibition rate at 90 uM
[25] = biological target: T1, Tyrosine-protein phosphatase non-receptor type 2 (Homo sapiens); test: Inhibition of TCPTP (unknown origin) assessed as inhibition rate at 90 uM
[26] = biological target: Dual specificity protein phosphatase 3 (Homo sapiens) (UniProt P51452); test: Inhibition of VHR (unknown origin) assessed as inhibition rate at 90 uM

Sequence of Dual specificity protein phosphatase 3 (Homo sapiens) (P51452 whole entry, looked up): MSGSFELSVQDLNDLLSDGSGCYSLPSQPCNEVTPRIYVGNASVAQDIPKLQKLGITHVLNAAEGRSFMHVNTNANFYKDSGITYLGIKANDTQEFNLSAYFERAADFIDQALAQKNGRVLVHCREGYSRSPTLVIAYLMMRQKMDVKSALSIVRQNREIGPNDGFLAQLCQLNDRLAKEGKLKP

COc1ccc2c3ccn(C)c4cc(=O)c(=O)n(c3-4)c2c1
inhibition [1]: 61.4%
inhibition [2]: 15%
Ratio (Homo sapiens [3]): 2.1
Ratio (Homo sapiens [4]): 3.3
inhibition [5]: 44.4%
IC50 [6]: 19.2 µM
inhibition [7]: 93.8%
pAkt/Akt ratio (HepG2): 1.8
Ki [8]: 12.9 µM
inhibition [9]: 28.7%
Ratio (Homo sapiens [10]): 1.5
Ratio (Homo sapiens [11]): 6.3

Cn1ccc2c3n(c(=O)c(=O)cc1-3)c1ccccc21
inhibition [12]: 13.2%
inhibition [13]: 20.6%
Ratio (Homo sapiens [14]): 3.2
inhibition [15]: 29%
IC50 [6]: 19.8 µM
inhibition [16]: 91.4%
inhibition [17]: 16.3%
pAkt/Akt ratio (HepG2): 2.4
Ratio (Homo sapiens [18]): 5.6
Ratio (Homo sapiens [19]): 4.4
Ki [20]: 7.07 µM
Ratio (Homo sapiens [21]): 6.9

CCc1c2n(C)ccc3c-2n(c(=O)c1=O)c1ccccc31
inhibition [1]: 19.7%
inhibition [2]: 40%
Ratio (Homo sapiens [3]): 3.6
Ratio (Homo sapiens [4]): 4.4
inhibition [5]: 25%
IC50 [6]: 27.8 µM
inhibition [7]: 91%
pAkt/Akt ratio (HepG2): 1.2
Ki [8]: 20 µM
inhibition [9]: 20.6%
Ratio (Homo sapiens [10]): 4.6
Ratio (Homo sapiens [11]): 2.3

CC(=O)Oc1cc2nccc3c4ccccc4n(c1=O)c23
inhibition [22]: 30.2%
inhibition [23]: 90.3%
inhibition [24]: 23%
IC50 [6]: 28.9 µM
pAkt/Akt ratio (HepG2): 2.1
Ki [8]: 18.4 µM
inhibition [25]: 22.1%
inhibition [26]: 46%
